According to ChEMBL document CHEMBL1145889, “Potent and selective inhibitors of platelet-derived growth factor receptor phosphorylation. 3. Replacement of quinazoline moiety and improvement of metabolic polymorphism of 4-[4-(N-substituted (thio)carbamoyl)-1-piperazinyl]-6,7-dimethoxyquinazoline derivatives” (J Med Chem, 2003):

How the values were obtained:
Assay type in all cases: ADME, organism-based
[1] = Mean residence time after oral administration of 30 mg/kg of compound in rat no.7 belonging to phenotype PM (poor metabolizer); set-up: dose 30 mg/kg, route oral; settings: in vivo
In short: (§1)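 Male Sprague–Dawley rats (nos. 5–7) were given 30 mg/kg orally. Plasma concentration was determined by HPLC. Tmax, T1/2, MRT, Cmax and AUC came from model-independent analysis. Extensive and poor metabolizers were assigned from the concentration–time profiles.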

[2] = Volume of distribution at steady state was determined after administering 1 mg/kg of compound intravenously in rat no.3 belonging to phenotype EM (extensive metabolizer); set-up: dose 1 mg/kg, route intravenous; settings: in vivo, iv, read-out: Vdss
In short: (§2)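 Male Sprague–Dawley rats (nos. 1–4) were dosed intravenously at 1 mg/kg. Plasma drug concentration was measured by HPLC. Parameters were derived by model-independent analysis. Rats were classed as extensive or poor metabolizers from their plasma profiles.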

[3] = Pharmacokinetic parameter (AUC) was determined after administering 30 mg/kg of compound orally in rat no.6 belonging to phenotype EM (extensive metabolizer); set-up: dose 30 mg/kg, route oral; settings: in vivo, po; in short: as §1
[4] = Maximum plasma concentration was determined after administering 30 mg/kg of compound orally in rat no.6 belonging to phenotype EM (extensive metabolizer); set-up: dose 30 mg/kg, route oral; settings: po; in short: as §1
[5] = Plasma clearance was determined after administering 1 mg/kg of compound intravenously in rat no.1 belonging to phenotype EM (extensive metabolizer); set-up: dose 1 mg/kg, route intravenous; settings: iv; in short: as §2
[6] = Pharmacokinetic parameter (AUC) was determined after administering 1 mg/kg of compound intravenously in rat no.3 belonging to phenotype EM (extensive metabolizer); set-up: dose 1 mg/kg, route intravenous; settings: in vivo, iv; in short: as §2
[7] = Pharmacokinetic parameter (AUC) was determined after administering 30 mg/kg of compound orally in rat no.5 belonging to phenotype PM (poor metabolizer); set-up: dose 30 mg/kg, route oral; settings: in vivo, po; in short: as §1
[8] = Pharmacokinetic parameter (AUC) was determined after administering 1 mg/kg of compound intravenously in rat no.4 belonging to phenotype PM (poor metabolizer); set-up: dose 1 mg/kg, route intravenous; settings: in vivo, iv; in short: as §2
[9] = Mean residence time of intravenously administered compound (1 mg/kg) in rat no.1 belonging to phenotype EM (extensive metabolizer); settings: in vivo, iv; in short: as §2
[10] = Half-life period of intravenously administered compound (1 mg/kg) in rat no.2 belonging to phenotype EM (extensive metabolizer); settings: in vivo, iv, read-out: T1/2 beta (converted); in short: as §2
[11] = Plasma clearance was determined after administering 1 mg/kg of compound intravenously in rat no.2 belonging to phenotype EM (extensive metabolizer); set-up: dose 1 mg/kg, route intravenous; settings: iv; in short: as §2
[12] = Maximum plasma concentration was determined after administering 30 mg/kg of compound orally in rat no.5 belonging to phenotype PM (poor metabolizer); set-up: dose 30 mg/kg, route oral; settings: po; in short: as §1
[13] = Pharmacokinetic parameter (AUC) was determined after administering 30 mg/kg of compound orally in rat no.7 belonging to phenotype PM (poor metabolizer); set-up: dose 30 mg/kg, route oral; settings: in vivo, po; in short: as §1
[14] = Mean residence time after oral administration of 30 mg/kg of compound in rat no.5 belonging to phenotype PM (poor metabolizer); set-up: dose 30 mg/kg, route oral; settings: in vivo; in short: as §1
[15] = Half-life period of orally administered compound (30 mg/kg) in rat no.7 belonging to phenotype PM (poor metabolizer); settings: in vivo, po; in short: as §1
[16] = Volume of distribution at steady state was determined after administering 1 mg/kg of compound intravenously in rat no.4 belonging to phenotype PM (poor metabolizer); set-up: dose 1 mg/kg, route intravenous; settings: in vivo, iv, read-out: Vdss; in short: as §2
[17] = Half-life period of orally administered compound (30 mg/kg) in rat no.6 belonging to phenotype EM (extensive metabolizer); settings: in vivo, po; in short: as §1
[18] = Half-life period of orally administered compound (30 mg/kg) in rat no.5 belonging to phenotype PM (poor metabolizer); settings: in vivo, po; in short: as §1
[19] = Volume of distribution at steady state was determined after administering 1 mg/kg of compound intravenously in rat no.1 belonging to phenotype EM (extensive metabolizer); set-up: dose 1 mg/kg, route intravenous; settings: in vivo, iv, read-out: Vdss; in short: as §2
[20] = Maximum time of retention of orally administered compound (30 mg/kg) in rat no.5 belonging to phenotype PM (poor metabolizer); settings: in vivo, po; in short: as §1
[21] = Pharmacokinetic parameter (AUC) was determined after administering 1 mg/kg of compound intravenously in rat no.1 belonging to phenotype EM (extensive metabolizer); set-up: dose 1 mg/kg, route intravenous; settings: in vivo, iv; in short: as §2
[22] = Maximum time of retention of orally administered compound (30 mg/kg) in rat no.6 belonging to phenotype EM (extensive metabolizer); settings: in vivo, po; in short: as §1
[23] = Half-life period of intravenously administered compound (1 mg/kg) in rat no.4 belonging to phenotype PM (poor metabolizer); settings: in vivo, iv, read-out: T1/2 beta (converted); in short: as §2
[24] = Mean residence time of intravenously administered compound (1 mg/kg) in rat no.2 belonging to phenotype EM (extensive metabolizer); settings: in vivo, iv; in short: as §2
[25] = Plasma clearance was determined after administering 1 mg/kg of compound intravenously in rat no.3 belonging to phenotype EM (extensive metabolizer); set-up: dose 1 mg/kg, route intravenous; settings: iv; in short: as §2
[26] = Mean residence time of intravenously administered compound (1 mg/kg) in rat no.3 belonging to phenotype EM (extensive metabolizer); settings: in vivo, iv; in short: as §2
[27] = Volume of distribution at steady state was determined after administering 1 mg/kg of compound intravenously in rat no.2 belonging to phenotype EM (extensive metabolizer); set-up: dose 1 mg/kg, route intravenous; settings: in vivo, iv, read-out: Vdss; in short: as §2
[28] = Mean residence time of intravenously administered compound (1 mg/kg) in rat no.4 belonging to phenotype PM (poor metabolizer); settings: in vivo, iv; in short: as §2
[29] = Mean residence time after oral administration of 30 mg/kg of compound in rat no.6 belonging to phenotype EM (extensive metabolizer); set-up: dose 30 mg/kg, route oral; settings: in vivo; in short: as §1
[30] = Plasma clearance was determined after administering 1 mg/kg of compound intravenously in rat no.4 belonging to phenotype PM (poor metabolizer); set-up: dose 1 mg/kg, route intravenous; settings: iv; in short: as §2
[31] = Half-life period of intravenously administered compound (1 mg/kg) in rat no.3 belonging to phenotype EM (extensive metabolizer); settings: in vivo, iv, read-out: T1/2 beta (converted); in short: as §2
[32] = Maximum time of retention of orally administered compound (30 mg/kg) in rat no.7 belonging to phenotype PM (poor metabolizer); settings: in vivo, po; in short: as §1
[33] = Maximum plasma concentration was determined after administering 30 mg/kg of compound orally n rat no.7 belonging to phenotype PM (poor metabolizer); set-up: dose 30 mg/kg, route oral; settings: po; in short: as §1
[34] = Half-life period of intravenously administered compound (1 mg/kg) in rat no.1 belonging to phenotype EM (extensive metabolizer); settings: in vivo, iv, read-out: T1/2 beta (converted); in short: as §2
[35] = Plasma clearance was determined after administering 1 mg/kg of compound intravenously in rat no.8 belonging to the phenotype EM (extensive metaboliser); set-up: dose 1 mg/kg, route intravenous; settings: iv
In short: (§3)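 Male Sprague–Dawley rats (n = 4) were first phenotyped by a 3 mg/kg oral dose. Plasma taken at 30 min was run on HPLC, and a metabolite peak present marked EM, absent marked PM. After a 1-week washout, each phenotype (n = 2) received 1 mg/kg intravenously. Plasma concentration was determined by HPLC.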

[36] = Half-life period of intravenously administered compound (1 mg/kg) in rat no.10 belonging to the phenotype […] (poor metaboliser); settings: in vivo, iv; in short: as §3
[37] = Half-life period of intravenously administered compound (1 mg/kg) in rat no.8 belonging to the phenotype EM (extensive metaboliser); settings: in vivo, iv; in short: as §3
[38] = Plasma clearance was determined after administering 1 mg/kg of compound intravenously in rat no.10 belonging to the phenotype […] (poor metaboliser); set-up: dose 1 mg/kg, route intravenous; settings: iv; in short: as §3
[39] = Plasma clearance was determined after administering 1 mg/kg of compound intravenously in rat no.11 belonging to the phenotype […] (poor metaboliser); set-up: dose 1 mg/kg, route intravenous; settings: iv; in short: as §3
[40] = Volume of distribution at steady state was determined after administering 1 mg/kg of compound intravenously in rat no.9 belonging to the phenotype EM (extensive metaboliser); set-up: dose 1 mg/kg, route intravenous; settings: in vivo, iv, read-out: Vdss; in short: as §3
[41] = Volume of distribution at steady state was determined after administering 1 mg/kg of compound intravenously in rat no.10 belonging to the phenotype […] (poor metaboliser); set-up: dose 1 mg/kg, route intravenous; settings: in vivo, iv, read-out: Vdss; in short: as §3
[42] = Volume of distribution at steady state was determined after administering 1 mg/kg of compound intravenously in rat no.11 belonging to the phenotype EM (poor metaboliser); set-up: dose 1 mg/kg, route intravenous; settings: in vivo, iv, read-out: Vdss; in short: as §3
[43] = Half-life period of intravenously administered compound (1 mg/kg) in rat no.11 belonging to the phenotype […] (poor metaboliser); settings: in vivo, iv; in short: as §3
[44] = Pharmacokinetic parameter (AUC) was determined after administering 1 mg/kg of compound intravenously in rat no.11 belonging to the phenotype […] (poor metaboliser); set-up: dose 1 mg/kg, route intravenous; settings: in vivo, iv; in short: as §3
[45] = Plasma clearance was determined after administering 1 mg/kg of compound intravenously in rat no.9 belonging to the phenotype EM (extensive metaboliser); set-up: dose 1 mg/kg, route intravenous; settings: iv; in short: as §3
[46] = Pharmacokinetic parameter (AUC) was determined after administering 1 mg/kg of compound intravenously in rat no.10 belonging to the phenotype […] (poor metaboliser); set-up: dose 1 mg/kg, route intravenous; settings: in vivo, iv; in short: as §3
[47] = Volume of distribution at steady state was determined after administering 1 mg/kg of compound intravenously in rat no.8 belonging to the phenotype EM (extensive metaboliser); set-up: dose 1 mg/kg, route intravenous; settings: in vivo, iv, read-out: Vdss; in short: as §3
[48] = Pharmacokinetic parameter (AUC) was determined after administering 1 mg/kg of compound intravenously in rat no.8 belonging to the phenotype EM (extensive metaboliser); set-up: dose 1 mg/kg, route intravenous; settings: in vivo, iv; in short: as §3
[49] = Pharmacokinetic parameter (AUC) was determined after administering 1 mg/kg of compound intravenously in rat no.9 belonging to the phenotype EM (extensive metaboliser); set-up: dose 1 mg/kg, route intravenous; settings: in vivo, iv; in short: as §3
[50] = Half-life period of intravenously administered compound (1 mg/kg) in rat no.9 belonging to the phenotype EM (extensive metaboliser); settings: in vivo, iv; in short: as §3
[51] = read-out: T1/2 alpha (converted)
[52] = read-out: T1/2 beta (converted)

COc1cc2ncnc(N3CCN(C(=O)Nc4ccc(C#N)cc4)CC3)c2cc1OC
MRT [1]: 382 min | Vd [2]: 0.15 L/kg | AUC [3]: 26300 ng·h/mL | Cmax [4]: 5220 ng/mL | clearance [5]: 5.82 mL/min/kg | AUC [6]: 2420 ng·h/mL | AUC [7]: 815000 ng·h/mL | AUC [8]: 23600 ng·h/mL | MRT [9]: 39 min | half-life [10]: 27 min | clearance [11]: 6.73 mL/min/kg | Cmax [12]: 50700 ng/mL | AUC [13]: 455000 ng·h/mL | MRT [14]: 514 min | half-life [15]: 204 min | Vd [16]: 0.18 L/kg | half-life [17]: 152 min | half-life [18]: 315 min | Vd [19]: 0.22 L/kg | Tmax [20]: 480 min | AUC [21]: 2870 ng·h/mL | Tmax [22]: 120 min | half-life [23]: 186 min | MRT [24]: 23.4 min | clearance [25]: 6.88 mL/min/kg | MRT [26]: 21 min | Vd [27]: 0.16 L/kg | MRT [28]: 252 min | MRT [29]: 235 min | clearance [30]: 0.707 mL/min/kg | half-life [31]: 23.4 min | Tmax [32]: 120 min | Cmax [33]: 35200 ng/mL | half-life [34]: 58.2 min

COCCOc1cc2c(N3CCN(C(=O)Nc4ccc(C#N)cc4)CC3)ncnc2cc1OC
clearance [35]: 14.4 mL/min/kg | half-life [36, 51]: 1.9 min | half-life [36, 52]: 15.5 min | half-life [37, 51]: 2.69 min | half-life [37, 52]: 13.8 min | clearance [38]: 13.1 mL/min/kg | clearance [39]: 17.5 mL/min/kg | Vd [40]: 0.252 L/kg | Vd [41]: 0.232 L/kg | Vd [42]: 0.286 L/kg | half-life [43, 51]: 3.58 min | half-life [43, 52]: 13.1 min | AUC [44]: 950 ng·h/mL | clearance [45]: 13.2 mL/min/kg | AUC [46]: 1280 ng·h/mL | Vd [47]: 0.215 L/kg | AUC [48]: 1160 ng·h/mL | AUC [49]: 1260 ng·h/mL | half-life [50, 51]: 2.99 min | half-life [50, 52]: 15.7 min
